Test results published in ChEMBL document CHEMBL1138340, “Cannabilactones: a novel class of CB2 selective agonists with peripheral analgesic activity” (J Med Chem, 2007).
Activity calls are given as the source filed them.

Experiments:
Cannabinoid receptor 2 = Cannabinoid receptor 2 (Mus musculus, UniProt P47936); assay: Displacement of [3H]CP-55940 from CB2 receptor in mouse spleen membranes; type: cell membranes, Membrane
How it was run: (§1)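 Competitive displacement of [3H]CP55,940 (3.08 nM) from rat forebrain synaptosomal membranes (CB1) or frozen mouse spleen membranes (CB2), 40–50 µg protein. Test ligand at eight concentrations in DMSO. Incubation 1 h at 30 °C in TME buffer (25 mM Tris, 5 mM MgCl2, 1 mM EDTA) with 0.1% BSA. Nonspecific binding defined with 200 nM CP55,940. Bound ligand separated by rapid filtration and read by scintillation counting. Data from three independent experiments fitted by four-parameter logistic to give IC50, converted to Ki by Cheng–Prusoff.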

Rattus norvegicus [1] = assay: Antinociceptive activity in sc dosed Sprague-Dawley rat assessed as paw withdrawal latency to radiant heat after 20 mins; type: functional
How it was run: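 Male Sprague–Dawley rats, 200–300 g. Drug in DMSO, 50 µL, injected subcutaneously into the plantar hindpaw 20 min before testing. […] A50 (dose giving 50% MPE) taken from dose–response curves by Tallarida–Murray. n=6 per group, mean ± SEM.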

[2] = target: Cannabinoid receptor 2 (Mus musculus) (UniProt P47936); assay: Agonist activity at CB2 receptor in mouse spleen membranes at 1 uM after 2 hrs by [35S]GTP-gamma-S binding assay; type: functional, cell membranes; settings: Membrane
How it was run: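 Mouse spleen lysed in a cell disruption bomb, centrifuged at 1000 g then 175000 g, and resuspended in TME with 0.1% BSA. Membranes (24–40 µg) incubated 2 h at 30 °C with test compound at 1 µM, 30 µM GDP and 0.05 nM [35S]GTPγS. Nonspecific binding defined with 10 µM unlabeled GTPγS. Bound label measured after GF/B filtration by scintillation counting. Reported with standard deviations.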

[3] = target: Cannabinoid receptor 2 (Mus musculus) (UniProt P47936); assay: Agonist activity at CB2 receptor in mouse spleen membranes assessed as inhibition of forskolin-stimulated cAMP production; type: functional, cell membranes; settings: Membrane
[4] = Selectivity of mouse CB2 receptor over rat CB1 receptor
How it was run: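 Ratio of Ki values from [3H]CP55,940 displacement using rat brain synaptosomal membranes (CB1) and mouse spleen membranes (CB2). Both incubated 1 h at 30 °C in TME with 0.1% BSA. IC50 from three independent experiments converted to Ki by Cheng–Prusoff.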

Rattus norvegicus [5] = assay: Neurotoxicity in Sprague-Dawley rat assessed as ambulation on rotarod apparatus at 3.3 mg/kg, ip after 15 mins; type: toxicity, organism-based; set-up: dose 3.3 mg/kg, route intraperitoneal; settings: in vivo, 0.25 h
How it was run: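 Rats trained to stay 180 s on a rotarod at 10 rpm. Drug given i.p. at 3.3 mg/kg. Time to fall recorded 15 min after dosing, with a 180 s cutoff; comparison is to vehicle baseline.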

Cannabinoid receptor 1 = Cannabinoid receptor 1 (Rattus norvegicus, UniProt P20272); assay: Displacement of [3H]CP-55940 from CB1 receptor in rat brain synaptosomes; type: subcellular
How it was run: as §1, with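 “Test” for “Competitive displacement of [3H]CP55,940 (3.08 nM) from rat forebrain synaptosomal membranes (CB1) or frozen mouse spleen membranes (CB2), 40–50 µg protein. Test”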

Sequence of Cannabinoid receptor 2 (P47936 whole entry): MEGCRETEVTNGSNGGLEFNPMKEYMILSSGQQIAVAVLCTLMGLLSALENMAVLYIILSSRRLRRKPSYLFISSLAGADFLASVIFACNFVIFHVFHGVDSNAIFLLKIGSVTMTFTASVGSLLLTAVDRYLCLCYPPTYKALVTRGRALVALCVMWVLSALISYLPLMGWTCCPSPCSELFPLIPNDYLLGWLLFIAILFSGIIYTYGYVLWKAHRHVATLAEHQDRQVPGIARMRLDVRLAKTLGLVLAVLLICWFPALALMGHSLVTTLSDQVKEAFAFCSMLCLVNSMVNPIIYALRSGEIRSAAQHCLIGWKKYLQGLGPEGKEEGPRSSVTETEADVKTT
Sequence of Cannabinoid receptor 2 (Mus musculus) (P47936 whole entry): as above
Sequence of Cannabinoid receptor 1 (P20272 whole entry): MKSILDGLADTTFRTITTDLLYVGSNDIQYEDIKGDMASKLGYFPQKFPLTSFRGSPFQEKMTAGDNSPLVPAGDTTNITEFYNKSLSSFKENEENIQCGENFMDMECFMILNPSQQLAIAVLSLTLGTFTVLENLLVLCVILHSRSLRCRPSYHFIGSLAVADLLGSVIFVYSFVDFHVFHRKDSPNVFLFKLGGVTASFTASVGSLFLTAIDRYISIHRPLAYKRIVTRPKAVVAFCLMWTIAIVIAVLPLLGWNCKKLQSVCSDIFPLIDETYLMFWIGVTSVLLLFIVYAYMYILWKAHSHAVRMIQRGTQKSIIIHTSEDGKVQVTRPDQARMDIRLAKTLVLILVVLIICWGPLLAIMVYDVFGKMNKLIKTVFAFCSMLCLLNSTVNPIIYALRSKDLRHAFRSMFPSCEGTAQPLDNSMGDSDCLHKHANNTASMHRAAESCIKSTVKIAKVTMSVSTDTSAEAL

Compound | Ki (Cannabinoid receptor 2) [nM] | A50 (Rattus norvegicus [1]) [mg/kg] | Activity [2] [%] | Activity [3] | Ratio Ki [4] | Activity (Rattus norvegicus [5]) | Ki (Cannabinoid receptor 1) [nM]
CCCCCCC(C)(C)c1cc(O)c2c(c1)oc(=O)c1ccc(O)cc12 | 0.82 | 4.5 | 55 | Active | 490 | Non-toxic | 400
CCCCCCC(C)(C)c1cc(O)c2c(c1)OC(C)(C)c1ccc(C)cc1-2 | 1.1 | – | – | – | 0.86 | – | 0.95
CCCCCCC(C)(C)c1cc(O)c2c(c1)oc(=O)c1ccc(C)cc12 | 3.1 | – | – | – | – | – | 39
CCCCCCC(C)(C)c1cc(O)c2c(c1)oc(=O)c1ccc(OC)cc12 | 6.7 | 1.6 | 50 | Active | 54 | – | 360
CCCCCCC(C)(C)c1cc(O)c2c(c1)OC(C)(C)c1ccc(OC)cc1-2 | 5.9 | – | 42 | – | 0.92 | – | 5.4
Cc1c(C(=O)c2cccc3ccccc23)c2cccc3c2n1[C@H](CN1CCOCC1)CO3 | – | – | 56 | – | – | – | –
CCCCCCC(C)(C)c1cc(O)c2c(c1)OC(C)(C)c1ccc(O)cc1-2 | 4.8 | – | – | – | 0.54 | – | –
